According to the EternaBench riboswitch data:

Tested on: MS2 coat protein
Experiment: apparent Kd, MS2 coat protein; higher = weaker binding; RNA-MaP array; FMN 200 µM where present
How it was run: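 Binding was read on Illumina sequencing-chip clusters where stalled E. coli RNA polymerase had transcribed each design. A titration of SNAP-549-labelled MS2 coat protein began at 0.7 or 1.5 nM and doubled to 3 µM, once without ligand and once with constant ligand, in 100 mM Tris-HCl pH 7.5, 80 mM KCl, 4 mM MgCl2, BSA, DTT, yeast tRNA and Tween-20. The apparent Kd is the median of filtered per-cluster binding-curve fits, based on green signal normalised to red-channel RNA signal and control-cluster median Fmax.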

[1] = designed as: ON switch for flavin mononucleotide, no ligand
[2] = ligand present: flavin mononucleotide, designed as: ON switch for flavin mononucleotide
[3] = designed as: OFF switch for flavin mononucleotide, no ligand
[4] = ligand present: flavin mononucleotide, designed as: OFF switch for flavin mononucleotide

AUUAAACAUGAGGAUCACCCAUGUCAACAAAGUCGAGGAUAUGGGCAUAUUAUCUAAUAACCAGAAGGCGAAUAAU
apparent Kd [1]: 182 nM
apparent Kd [2]: 45.9 nM

GGUCCAUCAUGAGGAUAUGGCACCUUAUUUGUGCCAGAAGGCAUGUCGAUAGACAUGAGGAUCACCCAUGUAAUAAAUUGGACC
apparent Kd [1]: 1430 nM
apparent Kd [2]: 104 nM

UUGGAGUACGUAGGAUAUGUAGGAUAUUCCUACAUGAGGAUCACCCAUGUAAGCAUGGAAGAAGGACAGAAGGACGUGCUCCAU
apparent Kd [1]: 223 nM
apparent Kd [2]: 14.9 nM

AAGACCAGAGGAUAUCAGACGCGGCACAUGAGGAUCACCCAUGUAUUCCCGUCUGCCGACUGAGAAGGUUGGAAAG
apparent Kd [3]: 12.5 nM
apparent Kd [4]: 17 nM

AACGCGUCAGGAUAUGCCAUAAAUUACGUAGUACGACCAUAGUAGAAGGGACAUGAGGAUCACCCAUGUGGGUA
apparent Kd [3]: 177 nM
apparent Kd [4]: 137 nM

UAGAAGUCAGGAUAUCCUGCUCGUCACUUGCGUGAUGAGUAGGAGAAGGGACAUGAGGAUCACCCAUGUAAAGU
apparent Kd [3]: 56.5 nM
apparent Kd [4]: 63.9 nM

CUUUAGUGAGGAUAUCAGUAGUAAUACAAUAGUAUUACUACUGAGAAGGCACAUGAGGAUCACCCAUGUUCUUC
apparent Kd [3]: 17.3 nM
apparent Kd [4]: 50 nM

GGAUGACACAGUCAUCCAAUACGAACAUGAGGAUCACCCAUGUAGGAUAUGCUACUCAAAGAGUAGCAGAAGGACAUGUGCCUU
apparent Kd [3]: 39.1 nM
apparent Kd [4]: 257 nM

AGAGAUACGCUCGUCGGACACCGACAUGAGGAUCACCCAUGUAGAAGGCGAUGCGCAACUCGCAUUGAGGAUAUAUAAUGCAGC
apparent Kd [3]: 6 nM
apparent Kd [4]: 5.74 nM

UCAUAUAUACAAGGAUAUCAAUGAUUUAUAGAUCCUACAUGAGGAUCACCCAUGUUUUUAUAUUUUGAGAAGGUGUAAUGUCUU
apparent Kd [1]: 218 nM
apparent Kd [2]: 254 nM

AGUAAGAUGCAGAAGGUGUUAGCUAGAGCUACGACAUGAGGAUCACCCAUGUACUAGAAACAGUACAAGGAUAUGCAUCUUACG
apparent Kd [1]: 16.6 nM
apparent Kd [2]: 6.47 nM

CAGCGAAAGCUGAAUCUGUAGAGAGAGGAUAUACAAGAAUAAAUCCAUACAUGAGGAUCACCCAUGUAGAAGGCUCUCUACAGU
apparent Kd [3]: 7.41 nM
apparent Kd [4]: 26.6 nM

GGACGUCACAUUUACAUGAGGAUCACCCAUGUCGAAAGACAUGAGGAUAUGCAUCCUAAUUGGAUGCAGAAGGCAUGGACGUCC
apparent Kd [1]: 335 nM
apparent Kd [2]: 245 nM

UGGUACAUCAUAGGAUAUCGUGUGUAAACAUGAGGAUCACCCAUGUCAUACGAGAGUAUGUAGAUCGAGAAGGAUGAUGUACCU
apparent Kd [1]: 18.1 nM
apparent Kd [2]: 16.1 nM

CAAAUCUGAGGAUAUCGAUUUUUGUACAUGAGGAUCACCCAUGUCCUUUUUAUUAAAUCCCGAGAAGGCAGUGUAU
apparent Kd [3]: 27.1 nM
apparent Kd [4]: 31.2 nM

CGCAACUCAGAUCUGUUAAACAUGAGGAUCACCCAUGUAUUGAGAAGGAGGAAGAAGAGAGAUUCCUAGGAUAUCAGAGUUGCG
apparent Kd [3]: 6.62 nM
apparent Kd [4]: 6.98 nM

GAUUUCGCAUGAGGAUAUGCUCGCAUUUCAAGAGCAGAAGGUAUGUCUUUAGACAUGAGGAUCACCCAUGUAGUUAAGAUUGAA
apparent Kd [1]: 24.3 nM
apparent Kd [2]: 14.7 nM

AAACAUGUCCGAGGAUAUCUGGAAACAUUUCCAAGAGAAGGCGGACAUGAGGAUCACCCAUGUCUCUCCUCAUCACAUCCAAGU
apparent Kd [3]: 9.27 nM
apparent Kd [4]: 79.3 nM

GAUUCACAUGAGGAUCACCCAUGUGAGGAUAUCUAGGUGCGGAGGCUAAGACCUCCAGAGAGAAGGCACAUGGC
apparent Kd [3]: 24.2 nM
apparent Kd [4]: 36.8 nM

GGUAGAAACAUUAACAUGAGGAUCACCCAUGUCAAAAGAAAUGAGGAUAUCGUCUACAAUGUAGAUGAGAAGGCAUGGUCUGCC
apparent Kd [1]: 8.45 nM
apparent Kd [2]: 6.84 nM

GCUGACGAUGUAGGAUAUCAGUAUAAUAAAUACUGAGAAGGACAUGAGGAUCACCCAUGUCUCCAACGUCAGCAGAGGAAACUC
apparent Kd [3]: 15.9 nM
apparent Kd [4]: 16.8 nM

CGUCCACAUGAGGAUCACCCAUGUGAGGAUAUCCAUACCCACAACCAAUACACAUUAUGGAGAAGGCACACACA
apparent Kd [3]: 20.2 nM
apparent Kd [4]: 19.9 nM

CCAGUGUUAGGAUAUGAUACUAAUGGAUAGCAUUCCGCAGUUUAGAAGGGACAUGAGGAUCACCCAUGUACGGG
apparent Kd [3]: 144 nM
apparent Kd [4]: 139 nM
